# Screens deposited in PubChem by The Scripps Research Institute Molecular Screening Center.
# GPR7 antagonist: human neuropeptides B/W receptor 1 antagonism | GPR7-expressing cells, fluorescence antagonist assay | P48145 | 290,000 compounds, 1.1% hits | inhibition, % at 4.4 µM; in the data active = inhibition above about 16%, passing the limit was not always enough;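 also: cells stimulated with the agonist NPW; 0% = agonist with vehicle and 100% = vehicle without agonist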
# GalR3 antag: antagonists of human GalR3 | 360,000 compounds, 0.44% hits | inhibition, % at 3 µM | O60755 | HEK293 GalR3-CNG cAMP membrane potential fluorescence; galR3 body fused to GalR1 C-terminus;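 active = inhibition above the screen-wide average plus 3 SD, cut at about 13% in these data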;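 also: forskolin and galanin both at EC90 stimulate the cells; cAMP rise reported by CNG channel membrane potential dye signal; 0% = forskolin plus galanin with DMSO and 100% = forskolin alone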
# Target sequence (O60755 1-299 limits assumed): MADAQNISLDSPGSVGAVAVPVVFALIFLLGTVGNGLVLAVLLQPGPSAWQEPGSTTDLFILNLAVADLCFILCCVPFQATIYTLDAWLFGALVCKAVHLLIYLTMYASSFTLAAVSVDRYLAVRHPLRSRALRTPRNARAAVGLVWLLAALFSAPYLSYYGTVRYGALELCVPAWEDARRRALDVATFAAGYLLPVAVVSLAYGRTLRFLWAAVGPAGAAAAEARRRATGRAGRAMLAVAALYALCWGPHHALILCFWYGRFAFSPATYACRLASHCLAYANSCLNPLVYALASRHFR
# CHO parental Ca: counter-screen for OX1R antagonists: effect in parental CHO cells. parental CHO-K1, ATP-induced calcium, Fluo-8 fluorescence. inhibition, % at 5.6 µM. 330,000 compounds, 0.63% hits. AID 463079;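 active = inhibition above that plate's mean sample inhibition plus 3 SD, cut at about 26% in these data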;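 also: 0% = ATP-challenged DMSO wells and 100% = DMSO wells without ATP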
#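 material = parental CHO cells | also added = ATP as calcium-mobilizing challenge | dosing = single point at 5.6 µM | detection = intracellular calcium via Fluo-8 no-wash fluorescent dye | read-out = % inhibition | benchmarks = low control ATP plus DMSO, high control DMSO only | repeats = one well per compound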
# OX1R antag-1: antagonists of human orexin 1 receptor; O43613; CHO/OX1R cells, Fluo-8 calcium fluorescence, orexin A; inhibition, % at 5 µM; 330,000 compounds, 0.43% hits;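 active = inhibition above its plate's threshold, mean inhibition of all tested compounds on the plate plus 3 SD, cut at about 37% in these data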;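 also: 0% = orexin A challenge wells and 100% = SB-334867-A antagonist wells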
# OX1R antag-2: antagonists of human orexin 1 receptor (OX1R); OX1R-expressing cells, FRET antagonist read-out; O43613; inhibition, % at 6.6 µM; 330,000 compounds, 1.8% hits; AID 485270; in the data active = inhibition mostly above about 38%, no sharp cut-off; inactive = mostly below about 40%;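 also: 0% = agonist challenge alone and 100% = reference antagonist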
# GalR3 antag conf: GalR3 (human) antagonism, confirmation; shares compounds with GalR3 antag; HEK293 GalR3 CNG cAMP biosensor, membrane potential fluorescence; galR3 fused to GalR1 carboxy tail; challenged with forskolin and galanin at EC90; inhibition, % at 3 µM; 1,600 compounds, 59% hits; AID 652245;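 active = inhibition above the primary screen's cutoff, the mean inhibition of all screened compounds plus 3 SD, cut at about 13% in these data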;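 also: 0% = forskolin plus galanin and 100% = forskolin alone with DMSO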
# CNG parental: counter-screen for GalR3 antagonists: nonspecific agonists in parental HEK-CNG cells. shares compounds with GalR3 antag. HEK293-CNG parental cells, cAMP membrane potential fluorescence; normalised: DMSO wells 0%, forskolin wells 100%. activation, % at 3 µM. 1,600 compounds, 10% hits. AID 652268; in the data active = activation above about 1.3%
# * hit, by the source's call; . = no result given. Sampled rows, rich in hits. Any-hit rate of the full collection: about 3.1%.
SMILES,GPR7 antagonist,GalR3 antag,CHO parental Ca,OX1R antag-1,OX1R antag-2,GalR3 antag conf,CNG parental
CC1CN(C(=O)c2ccc(NS(=O)(=O)c3cccc(Cl)c3)cc2)CC(C)O1 (stereo unspecified),-12,-1,.,.,.,.,.
Nc1nc2ccccc2cc1C(=O)NCc1ccc(-c2ccccc2)cc1,.,87*,.,.,.,97*,0
O=C(Cn1nc(-c2ccc(N3CCOCC3)c([N+](=O)[O-])c2)c2ccccc2c1=O)N1CCCCC1,-15,15*,-14,-17,21,60*,0
Cc1sc2ncnc(NCc3cccs3)c2c1C,-11,55*,36*,3,28,58*,0
CCOC(=O)COc1cccc2c(=O)n(CC(=O)NCc3ccc(F)cc3)ccc12,5,15*,-14,-9,7,22*,1
COc1ccc(C(=O)Oc2cc(N)n(S(=O)(=O)c3ccc(C)cc3)n2)cc1,1,-7,-20,-17,28,.,.
O=C(Nc1ccccc1)Nc1nc(-c2ccccc2)cs1,-5,-1,6,21,4,.,.
Cc1ccc2nc(NC(=O)CCNS(=O)(=O)c3cccs3)sc2c1,0,-7,2,5,20,.,.
COc1cc(C)c(Br)cc1S(=O)(=O)NCc1cccs1,-11,-4,-15,-12,29,.,.
CC1CCC2(CC1)NC(=O)N(NC(=O)c1ccc(OC(C)C)cc1)C2=O (stereo unspecified),.,-5,.,.,.,.,.
O=S(=O)(c1ccccc1)N1CCC(O)(CSc2ccc(F)cc2)CC1,18*,72*,-6,5,33,44*,-1
CCOC(=O)c1ccc2[nH]c3c(c2c1)CCCC3O (stereo unspecified),15,-6,-4,-10,18,.,.
CCOc1ccc(-c2cccc(NS(=O)(=O)c3ccc([N+](=O)[O-])cc3)c2)nn1,.,-5,-23,-30,23,.,.
NC(=O)c1ccc(NC(=O)COC(=O)c2ccccc2Nc2ccccc2)cc1,-9,-3,2,5,24,.,.
COc1ccc(Cl)cc1NC(=O)c1cc(-c2cc(C)ccc2O)n[nH]1,-1,3,-3,10,73,.,.
CCN(CC)c1ccc2cc(C(N)=O)c(=O)oc2c1,-9,-7,-3,-5,19,.,.
Cn1c(CN2CCCCC2)nc2cc(NC(=O)c3ccc(Cl)cc3)ccc21,-11,81*,-23,-16,10,48*,0
O=C(COC(=O)C(O)C(O)C(=O)OCC(=O)c1ccc(C(F)(F)F)cc1)c1ccc(C(F)(F)F)cc1 (stereo unspecified),4,13*,1,-13,12,10,0
COc1ccc2c(c1O)Cc1ccccc1C2=O,-4,.,-10,-19,11,.,.
O=C(c1ccc(=O)[nH]c1)N(Cc1cccs1)C1(C(=O)NC2CCCC2)CCCCC1,3,-2,-7,-23,0,.,.
O=C(NCC(c1cccs1)N1CCOCC1)c1ccc(Cl)nc1 (stereo unspecified),.,-4,5,-11,1,.,.
CC(=O)Nc1ccc(S(=O)(=O)NCC(=O)OCC(=O)N2CCc3ccccc32)cc1,1,13*,-31,-13,23,0,0
COc1ccc(NC(=O)CSc2nccn2-c2cccc(OC)c2)cc1,-2,3,-13,-12,24,.,.
